Source: ChEMBL document CHEMBL5506013, “Mitochondria-Selective Dicationic Small-Molecule Ligand Targeting G-Quadruplex Structures for Human Colorectal Cancer Therapy” (J Med Chem, 2024)
Activity calls are given as the source filed them. No cut-off for these calls is given here.

Columns and labels:
[1] = Drug localization in nucleus of human HCT-116 cells at upto 4 uM incubated for 1 hrs by hoechst33342 staining based live cell imaging analysis; format: ADME, subcellular; settings: hct-116, 1 h
HCT-116 [2] = assay: Induction of DNA damage in human HCT-116 assessed as increase in gammaH2AX level at upto 4 uM incubated for 72 hrs in presence of MitoTEMPOL by Western blot analysis; format: functional, cell-based
HCT-116 [3] = assay: Induction of mitochondrial dysfunction in human HCT-116 cells assessed as decrease in ATP production at upto 4 uM incubated for 3 hrs by Seahorse XFe24 analyzer; format: functional, cell-based
Outline: (§1)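 Seahorse Mito-stress and glycolysis stress tests on HCT116 cells treated with ligand for 3 h. Oxygen consumption rate and extracellular acidification rate recorded.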

HCT-116 [4] = assay: Downregulation of COX2 mRNA level in human HCT-116 cells at 0 to 4 uM measured after 48 hrs by qRT-PCR analysis; format: functional, cell-based; settings: dose 0-4 µM
Quadruplex DNA [5] = assay: Binding affinity to mito 0.5-16 G4 DNA (unknown origin) assessed as increase in fluorescence intensity by fluorescence spectrophotometric analysis; format: nucleic-acid assay
Outline: (§2)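 Oligonucleotides were pre-annealed at 95 °C for 10 min, then cooled slowly. Ligand (5 uM) was mixed with 20 uM DNA in buffer. Emission was collected over 550–800 nm, and enhancement was taken at 650 nm as F/F0.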

[6] = Toxicity in BALB/c nude mouse assessed as change in platelet count at 5 mg/kg, iv administered every two days for 16 days; format: organism-based; settings: in vivo, 384 h, time 16 day
Outline: (§3)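 HCT116 xenograft-bearing male Balb/c nude mice (6/group) dosed iv at 5 mg/kg every two days or with PBS. Whole blood collected at sacrifice on day 16 for hematology parameters.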

Quadruplex DNA [7] = assay: Binding affinity to Mito 81 G4 DNA (unknown origin) assessed as change in melting temperature at 5 uM by circular dichroism spectroscopic analysis; format: nucleic-acid assay
[8] = Toxicity in BALB/c nude mouse assessed as change in white blood cell count at 5 mg/kg, iv administered every two days for 16 days; format: organism-based; settings: in vivo, 384 h, time 16 day; outline: as §3
[9] = Drug localization in human HCT-116 cells by measuring red foci at 4 uM incubated for 1 hr in presence of cyclosporin A by hoechst33342 staining based analysis; format: ADME, cell-based; settings: hct-116, 1 h
Outline: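 Pretreatment of live HCT116 cells: FCCP 1 uM for 20 min, cyclosporin A 1 uM for 24 h, DMOG 100 uM for 24 h, or MitoPDS at several concentrations for 3 h (applied after dye loading). Cells loaded with ligand 4 uM (excitation 488 nm) for 1 h and Hoechst33342 1 uM for 30 min. Red foci counted by confocal imaging in 100 cells. Mean ± SEM, t test.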

Quadruplex DNA [10] = assay: Binding affinity to Mito 0.5-15 G4 DNA (unknown origin) assessed as change in melting temperature at 5 uM by circular dichroism spectroscopic analysis; format: nucleic-acid assay
Cell membrane = assay: Induction of mitochondrial membrane potential depolarization in human HCT-116 cells assessed as […] in TMRE fluorescence incubated for 48 hrs by TMRE staining based analysis; format: cell membranes; settings: dose <= 4.0 µM
Quadruplex DNA [11] = assay: Binding affinity to mito 55 G4 DNA (unknown origin) assessed as dissociation constant measured upto 150 secs by isothermal titration calorimetry assay; format: nucleic-acid assay
[12] = Drug localization in lysosome of living human HCT-116 cells assessed as colocalization at 4 uM incubated for 1 hr by lyso-tracker blue staining based analysis; format: ADME, subcellular; settings: hct-116, 1 h
DNA [13] = assay: Binding affinity to HP19 DNA (non-G4 DNA) (unknown origin) assessed as dissociation constant measured upto 150 secs by isothermal titration calorimetry assay; format: nucleic-acid assay
HCT-116 [14] = assay: Downregulation of ATP8 mRNA level in human HCT-116 cells at 0 to 4 uM measured after 48 hrs by qRT-PCR analysis; format: functional, cell-based; settings: dose 0-4 µM
[15] = Drug localization in human HCT-116 cells transfected with Cy5-mito 78 G4 DNA at 4 uM incubated for 1 hr by hoechst33342 staining based analysis; format: ADME, cell-based; settings: hct-116, 1 h
Outline: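 HCT116 cells transfected with Cy5-coupled mtDNA for 24 h, then given ligand 4 uM for 1 h and Hoechst33342 1 uM for 30 min. Single-plane confocal imaging of living cells, ligand excited at 488 nm, Cy5 at 635 nm. Colocalization expressed as r.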

DNA [16] = assay: Binding affinity to SS19 DNA (non-G4 DNA) (unknown origin) assessed as change in melting temperature at 5 uM by circular dichroism spectroscopic analysis; format: nucleic-acid assay
HCT-116 [17] = assay: Downregulation of mitochondrial respiratory chain complex I level in human HCT-116 cells at upto 4 uM measured after 48 hrs by Western blot analysis; format: functional, cell-based
MDA-MB-231 = assay: Antiproliferative activity against human MDA-MB-231 cells measured after 48 hrs by MTT assay; format: functional, cell-based; settings: MDA-MB-231, 48 h
Outline: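 Cells exposed to the ligands for 48 h. Viability was read by MTT, and the IC50 was derived from the response.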

[18] = Toxicity in BALB/c nude mouse assessed as effect on heart at 5 mg/kg, iv measured after 16 hrs post injection by H and E staining based analysis; format: organism-based; settings: in vivo
Quadruplex DNA [19] = assay: Binding affinity to mito 0.5-15 G4 DNA (unknown origin) assessed as dissociation constant measured upto 150 secs by isothermal titration calorimetry assay; format: nucleic-acid assay
HCT-116 [20] = assay: Downregulation of ND2 mRNA level in human HCT-116 cells at 0 to 4 uM measured after 48 hrs by qRT-PCR analysis; format: functional, cell-based; settings: dose 0-4 µM
Quadruplex DNA [21] = assay: Binding affinity to mito 0.5-16 G4 DNA (unknown origin) assessed as dissociation constant measured upto 450 secs by surface plasmon resonance assay; format: nucleic-acid assay
Outline: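 Surface plasmon resonance in buffer at 25 °C. Four G4-mtDNAs (Mito 78, Mito 55, Mito 29, Mito 0.5-16) and the hairpin HP19 served as substrates. Kd was derived from the sensorgrams.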

HCT-116 [22] = assay: Inhibition of glycolysis in human HCT-116 cells assessed as reduction in glucose consumption at upto 4 uM measured after 3 hrs by Seahorse XFe24 analyzer; format: functional, cell-based
Quadruplex DNA [23] = assay: Binding affinity to Mito 0.5-16 G4 DNA (unknown origin) assessed as increase in CD signal at 5 uM at 290 nM by circular dichroism spectroscopic analysis; format: nucleic-acid assay
Quadruplex DNA [24] = assay: Binding affinity to mito 0.5-15 G4 DNA (unknown origin) assessed as increase in fluorescence intensity by fluorescence spectrophotometric analysis; format: nucleic-acid assay; outline: as §2
[25] = Drug localization in nucleus of living human HCT-116 cells assessed as colocalization at 4 uM incubated for 1 hr by Hoechst33342 staining based analysis; format: ADME, subcellular; settings: hct-116, 1 h
HCT-116 [26] = assay: Induction of mitochondrial dysfunction in human HCT-116 cells assessed as decrease in oxygen consumption rate at upto 4 uM incubated for 3 hrs by Seahorse XFe24 analyzer; format: functional, cell-based; outline: as §1
[27] = Drug localization in nucleus of human HCT-116 cells at 1 to 8 uM incubated for 1 hrs by hoechst33342 staining based live cell imaging analysis; format: ADME, subcellular; settings: hct-116, 1 h, dose 1-8 µM
Quadruplex DNA [28] = assay: Binding affinity to Mito 29 G4 DNA (unknown origin) assessed as change in melting temperature at 5 uM by circular dichroism spectroscopic analysis; format: nucleic-acid assay
HCT-116 [29] = assay: Downregulation of COX2 protein level in human HCT-116 cells at upto 4 uM incubated for 48 hrs by Western blot analysis; format: functional, cell-based

Drug uptake [1]: Not Active | Activity (Quadruplex DNA [5]): Active | ΔTm (Quadruplex DNA [7]): 3.6 °C | Drug uptake [9]: Active | ΔTm (Quadruplex DNA [10]): 3.6 °C | Activity (Cell membrane): Dose-Dependent Effect | Kd (Quadruplex DNA [11]): 60 nM | Drug uptake [12]: Not Active | Kd (DNA [13]): > 4700 nM | Drug uptake [15]: Active | ΔTm (DNA [16]): 0.5 °C | IC50 (MDA-MB-231): 34600 nM | Kd (Quadruplex DNA [19]): 60 nM | Kd (Quadruplex DNA [21]): 290 nM | Activity (Quadruplex DNA [23]): Active | Activity (Quadruplex DNA [24]): Active | Drug uptake [25]: Not Active | Drug uptake [27]: Not Active | ΔTm (Quadruplex DNA [28]): 3.6 °C
SMILES: C(=C\c1ccc2ccccc2[n+]1CCCCCCCC[n+]1c(/C=C/c2ccc(N3CCCCC3)cc2)ccc2ccccc21)/c1ccc(N2CCCCC2)cc1.[I-].[I-]
Activity (HCT-116 [2]): inactive | Activity (HCT-116 [3]): Active | Activity (HCT-116 [4]): Active | Activity [6]: Non-Toxic | Activity [8]: Non-Toxic | Activity (HCT-116 [14]): Active | Activity (HCT-116 [17]): Active | Activity [18]: Non-Toxic | Activity (HCT-116 [20]): Active | inhibition (HCT-116 [22]): Active | Activity (HCT-116 [26]): Active | Activity (HCT-116 [29]): Active
